Measured values of several laboratories.
Lines come from different studies, so protocols differ.
Cell line: MV4-11
Read-out: cell growth or viability

| SMILES | method | time | endpoint | value |
| --- | --- | --- | --- | --- |
| c1cc(N2CCCCC2)ccc1Nc1cc2ncc(OCC3CCNCC3)nc2cc1-c1ccc(N2CCCCC2)cc1 | XTT | 7 days | EC50 | 3000 nM |
| O=C(NCC1CC1)c1ccc(-c2nc3ccc4[nH]ncc4c3c3c2CCCC3)cc1 | resazurin | 72 h | GI50 | > 10000 nM |
| CONC(=O)c1cccc2c1cc(C)n2-c1nc2c(c(NCc3ccccc3)n1)CCCN2 | – | 72 h | IC50 | 400 nM |
| O=C(NCCN1CCCC1)c1ccc(-c2nc3ccc4[nH]ncc4c3c3c2CCCC3)c(F)c1 | resazurin | 72 h | GI50 | 208 nM |
| O=C(NO)c1ccc(Cn2cnc3c(Nc4ccc(Br)cc4F)ncnc32)cc1 | MTT | 72 h | IC50 | 770 nM |
| Cc1n[nH]c2ccc3nc(-c4ccc(C(=O)NCCN(C)C)cn4)c4c(c3c12)CCCCC4 | resazurin | 72 h | GI50 | 132 nM |
| Cc1sc2c(c1C)C(c1ccc(Cl)cc1)=N[C@@H](CC(=O)NCCCCNC(=O)COc1cccc3c1C(=O)N(C1CCC(=O)NC1=O)C3=O)c1nnc(C)n1-2 (stereo partly shown) | CCK-8 | 72 h | IC50 | 520 nM |
| COc1cc(-c2cc(C(C)=O)n3ccccc23)c(OC)cc1Cn1ccnc1 | ATP luminescence | – | IC50 | 70 nM |
| Nc1ccccc1NC(=O)c1ccc(Cn2cnc3c(Nc4ccc(Cl)cc4)ncnc32)cc1 | MTT | 72 h | IC50 | 590 nM |
| Nc1cccc(-c2ccc3ncc(OCC4CCNCC4)nc3c2)c1 | XTT | 7 days | EC50 | ≥ 28000 nM |
| Cc1n[nH]c2ccc3nc(-c4ccc(C(=O)N(C)CCN(C)C)cc4)c4c(c3c12)CCC(C)(C)C4 | resazurin | 72 h | GI50 | 258 nM |
| c1ccc(Oc2ccc(Nc3ccc4ncc(OCC5CCNCC5)nc4c3)cc2)cc1 | XTT | 7 days | EC50 | 880 nM |
| Nc1ccccc1NC(=O)c1ccc(Cn2cnc3c(Nc4ccc(Br)cc4F)ncnc32)cc1 | MTT | 72 h | IC50 | 280 nM |
| Fc1ccc(Oc2ccc(Nc3ccc4ncc(OCC5CCNCC5)nc4c3)cc2)cc1 | XTT | 7 days | EC50 | 960 nM |
| Cc1n[nH]c2ccc3nc(-c4ccc(C(=O)NCCN(C)C)cc4)c4c(c3c12)CCC(C)(C)C4 | resazurin | 72 h | GI50 | 223 nM |
| COc1ccc(Nc2ncnc3c2ncn3Cc2ccc(C(=O)NO)cc2)cc1 | MTT | 72 h | IC50 | 580 nM |
